This note sets out measurements from ChEMBL document CHEMBL1806430, “Novel aliphatic N-oxide of naphthalimides as fluorescent markers for hypoxic cells in solid tumor” (Eur J Med Chem, 2011).

In series [1] the test system is V79. The experiment in a line: Ratio drug uptake in chinese hamster V79 379A cells in hypoxic to oxic condition assessed as accumulation of fluorescent N-Oxide Benzo[k,l]xanthene-3,4-naphthalimide metabolites at 10^-4 M after 4.5 hrs by fluorescent microscopic analysis. It counts as ADME, cell-based, Cricetulus griseus. Particulars: 100 µM; call rule not given here. An outline of the steps: (§1)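 Hypoxic/oxic fluorescence ratio in V79 379A suspension cultures (MEM, 7.5% FCS). Cells given 10^-4 M compound (DMSO ≤1% final) at 37 °C under N2 + 5% CO2 or air + 5% CO2. Samples taken over a time course, centrifuged, PBS-washed and resuspended. Fluorescence read by microplate reader ("fluorescence scan ascent"); ratio taken at about 4.5 h.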

Series [2] has as its system V79. The experiment in a line: Drug uptake in hypoxic-chinese hamster V79 379A cells assessed as accumulation of fluorescent N-Oxide Benzo[k,l]thioxanthene-3,4-naphthalimide metabolites at 10^-4 M after 4.5 hrs by fluorescent microscopic analysis. It counts as ADME, cell-based, Cricetulus griseus. Particulars: 100 µM. The essentials:
(§2)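 V79 379A cells grown as suspension cultures in Eagle's MEM (suspension-modified, Earle's salts) with 7.5% fetal calf serum. Compound added at 10^-4 M, DMSO 1% final or less. Incubated 4.5 h at 37 °C under nitrogen + 5% CO2 (hypoxic) or air + 5% CO2 (oxic). Cells centrifuged, PBS-washed, resuspended in PBS, then imaged by fluorescence microscopy, excitation 410 nm, 1000×.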

Series [3] deals with V79. The experiment in a line: Drug uptake in oxic-chinese hamster V79 379A cells assessed as accumulation of fluorescent N-Oxide Benzo[k,l]thioxanthene-3,4-naphthalimide metabolite at 10^-4 M after 4.5 hrs by fluorescent microscopic analysis. The conditions noted are these: 100 µM. It counts as ADME, cell-based, Cricetulus griseus. The essentials: as §2
The test system of series [4] is V79. The experiment in a line: Ratio drug uptake in chinese hamster V79 379A cells in hypoxic to oxic condition assessed as accumulation of fluorescent N-Oxide Benzo[k,l]thioxanthene-3,4-naphthalimide metabolites at 10^-4 M after 4.5 hrs by fluorescent microscopic analysis. It counts as ADME, cell-based, Cricetulus griseus. Particulars: 100 µM. An outline of the steps:
as §1

In series [5] the test system is Nucleic Acid. The experiment in a line: Binding affinity to calf thymus DNA assessed as binding constant. Particulars: Bos taurus. It counts as nucleic-acid assay. An outline of the steps: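 Fluorescence titration: compound at 10 × 10^-6 M in 20 mM Tris–HCl pH 7.5 at room temperature, with calf thymus DNA added in rising amounts (0–400 × 10^-6 M). Excitation 460 nm; emission spectra recorded.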

Series [6] relates to V79. The experiment in a line: Drug uptake in hypoxic-chinese hamster V79 379A cells assessed as accumulation of fluorescent N-Oxide 3-amino-1,8-naphthalimide metabolites at 10^-4 M after 4.5 hrs by fluorescent microscopic analysis. It counts as ADME, cell-based, Cricetulus griseus. Particulars: 100 µM. The essentials:
as §2

Series [7] relates to V79. The experiment in a line: Ratio drug uptake in chinese hamster V79 379A cells in hypoxic to oxic condition assessed as accumulation of fluorescent N-Oxide 3-amino-1,8-naphthalimide metabolites at 10^-4 M after 4.5 hrs by fluorescent microscopic analysis. The conditions noted are these: 100 µM. It counts as ADME, cell-based, Cricetulus griseus. An outline of the steps:
as §1

Series [8] relates to V79. The experiment in a line: Drug uptake in oxic-chinese hamster V79 379A cells assessed as accumulation of fluorescent N-Oxide 3-amino-1,8-naphthalimide metabolite at 10^-4 M after 4.5 hrs by fluorescent microscopic analysis. It counts as ADME, cell-based, Cricetulus griseus. The conditions noted are these: 100 µM. An outline of the steps:
as §2

For series [9], the system named is V79. The experiment in a line: Ratio drug uptake in chinese hamster V79 379A cells in hypoxic to oxic condition assessed as accumulation of fluorescent N-Oxide Benzo[b]xanthene [2,1-c]naphthalimide metabolites at 10^-4 M after 4.5 hrs by fluorescent microscopic analysis. It counts as ADME, cell-based, Cricetulus griseus. Particulars: 100 µM. An outline of the steps: as §1

Series [10] has as its system V79. The experiment in a line: Ratio drug uptake in chinese hamster V79 379A cells in hypoxic to oxic condition assessed as accumulation of fluorescent N-Oxide 3-nitro-1,8-naphthalimide metabolites at 10^-4 M after 4.5 hrs by fluorescent microscopic analysis. The conditions noted are these: 100 µM. It counts as ADME, cell-based, Cricetulus griseus. An outline of the steps: as §1

Series [11] concerns V79. The experiment in a line: Drug uptake in oxic-chinese hamster V79 379A cells assessed as accumulation of fluorescent N-Oxide 3-nitro-1,8-naphthalimide metabolite at 10^-4 M after 4.5 hrs by fluorescent microscopic analysis. It counts as ADME, cell-based, Cricetulus griseus. The conditions noted are these: 100 µM. The essentials: as §2
The subject of series [12] is V79. The experiment in a line: Drug uptake in hypoxic-chinese hamster V79 379A cells assessed as accumulation of fluorescent N-Oxide 3-nitro-1,8-naphthalimide metabolites at 10^-4 M after 4.5 hrs by fluorescent microscopic analysis. It counts as ADME, cell-based, Cricetulus griseus. Particulars: 100 µM. The essentials: as §2

As for `C[N+](C)([O-])CCn1c(=O)c2ccc3oc4ccccc4c4ccc(c1=O)c2c34`, the Ratio in [1] worked out at 1.5.

Regarding `C[N+](C)([O-])CCn1c(=O)c2ccc3sc4ccccc4c4ccc(c1=O)c2c34`, the Drug uptake result is given as “Active” in series [2] and “Not Active” in series [3]. For the same molecule, the Ratio in [4] is given as 1.75. The K in [5] was determined as 6.62 ×10³ /M.

For the molecule `C[N+](C)([O-])CCN1C(=O)c2cccc3cc(N)cc(c23)C1=O`, the Drug uptake result in series [6] was “Active”; in [8], “Not Active”. Further, the Ratio in [7] was 8.4.

For `C[N+](C)([O-])CCN1C(=O)c2cccc3c2c(cc2c4ccccc4sc32)C1=O`, in series [9], the Ratio is listed as 5.2.

With `C[N+](C)([O-])CCN1C(=O)c2cccc3cc([N+](=O)[O-])cc(c23)C1=O`, the Ratio in series [10] amounted to 17. Also, the figures for the Drug uptake entry in series [11] and in series [12] were “Not Active” and “Active”, respectively.

For the molecule `CN(C)CCn1c(=O)c2ccc3sc4ccccc4c4ccc(c1=O)c2c34`, the K in series [5] was determined as 2.9 ×10⁵ /M.
